Assay results from ChEMBL document CHEMBL4118027, “Preussilides A-F, Bicyclic Polyketides from the Endophytic Fungus Preussia similis with Antiproliferative Activity” (J Nat Prod, 2017).
pIC50: −log10 of the molar value. ≈ marks a conversion by molar mass, not a printed value. Calls of active or inactive are those of the source. The calls are words filed in the database; no cut-off is given here.

Columns and labels:
Sclerotinia sclerotiorum = assay: Antifungal activity against Sclerotinia sclerotiorum DSM 1946 at 100 ug/disk after 5 days by disk diffusion assay; assay type: functional; details: DSM 1946, 120 h, read-out: IZ
Summary of the method: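 Disk diffusion on YMG medium seeded with a mycelial suspension of the non-sporulating test fungus. Paper disks carried […] compound. Nystatin at 20 μg/disk was the positive control. Inhibition zone diameter (mm) was read after 5 days.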

Caenorhabditis elegans = assay: Nematicidal activity against Caenorhabditis elegans up to 100 ug/ml; assay type: functional, organism-based
U2OS [1] = assay: Cell cycle arrest in human U2OS cells assessed as accumulation at G2/M phase at 5 ug/ml after 18 hrs by propidium iodide staining based flow cytometry (reference value: 24.3%); assay type: functional
Summary of the method: (§1)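 U2OS were seeded at 7 × 10^5/well in six-well plates and exposed to 5 or 10 μg/mL for 18 h after spreading, with untreated and DMSO mock controls. Cells were trypsinized, fixed in 2% PFA/PBS, then in ice-cold methanol 30 min. Staining: anti-tubulin/anti-lamin antibodies plus RNase A and propidium iodide. Flow cytometry assigned G1, S, G2-M and sub-G1 by DNA content.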

[2] = system: Mycolicibacterium smegmatis; assay: Antibacterial activity against Mycobacterium smegmatis ATCC 700084 by serial dilution method; assay type: functional, organism-based
Pseudomonas aeruginosa = assay: Antibacterial activity against Pseudomonas aeruginosa PA14 by serial dilution method; assay type: functional, organism-based
U2OS [3] = assay: Induction of nuclear fragmentation in human U2OS cells at 0.25 to 5 ug/ml after 24 hrs by DAPI staining based immunofluorescence microscopic method; assay type: functional, cell-based
Escherichia coli = assay: Antibacterial activity against Escherichia coli DSM 498 by serial dilution method; assay type: functional, organism-based
U2OS [4] = assay: Cell cycle arrest in human U2OS cells assessed as accumulation at G2/M phase at 10 ug/ml after 18 hrs by propidium iodide staining based flow cytometry (reference value: 24.3%); assay type: functional; summary of the method: as §1
U2OS [5] = assay: Induction of morphological changes in human U2OS cells assessed as aberrantly sized cells with abnormal small nuclei formation at 0.25 to 5 ug/ml after 24 hrs by DAPI staining based immunofluorescence microscopic method; assay type: functional, cell-based
Summary of the method: (§2)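 U2OS in DMEM (4.5 g/L glucose, 10% FBS), 37 °C, 7% CO2, seeded 3 × 10^4/well on fibronectin-coated coverslips and adhered 16 h. Treated 24 h at 0.25, 0.5, 2.5, 5 or 10 μg/mL (diluted from 1 mg/mL DMSO stock), DMSO control. Fixed in 4% PFA/PBS 20 min; anti-α-tubulin (DM1A), phalloidin-Alexa 488 and DNA stain; immunofluorescence imaging.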

Setaria italica = assay: Phytotoxicity against Setaria italica assessed as inhibition of seedling germination at 100 ug/disk; assay type: functional, organism-based
U2OS [6] = assay: Cell cycle arrest in human U2OS cells assessed as accumulation at S phase at 5 ug/ml after 18 hrs by propidium iodide staining based flow cytometry (reference value: 19%); assay type: functional; summary of the method: as §1
U2OS [7] = assay: Induction of morphological changes in human U2OS cells assessed as multipolar and duplicated spindle formation at 0.25 to 5 ug/ml after 24 hrs by DAPI staining based immunofluorescence microscopic method; assay type: functional, cell-based; summary of the method: as §2
[8] = system: Schizosaccharomyces pombe; assay: Antifungal activity against Schizosaccharomyces pombe DSM 70572 by serial dilution method; assay type: functional, organism-based
L929 [9] = assay: Cytotoxicity against mouse L929 cells assessed as reduction in cell viability after 5 days by MTT assay; assay type: functional, cell-based; details: L929, 120 h
Summary of the method: (§3)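 MTT viability assay run over 5 days on a panel of eight lines (L929, KB3.1, A431, A549, SKOV-3, PC-3, MCF-7, U2OS). IC50 values were derived.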

Candida albicans = assay: Antifungal activity against Candida albicans DSM 1665 by serial dilution method; assay type: functional, organism-based
U2OS [10] = assay: Ratio of compound effect for induction of multipolar and duplicated spindle formation to compound effect for cytotoxicity for human U2OS cells; assay type: functional
Summary of the method: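 Spindle arm: U2OS in DMEM (4.5 g/L glucose, 10% FBS) at 37 °C, 7% CO2, on fibronectin-coated coverslips, adhered 16 h. Treated 24 h at 0.25–10 μg/mL (diluted from 1 mg/mL DMSO stock) with a DMSO control, PFA-fixed, and anti-α-tubulin immunostained to score mitotic spindles. Cytotoxicity arm: 5-day MTT. Ratio compares spindle-inducing concentration with cytotoxic concentration.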

MCF7 = assay: Cytotoxicity against human MCF7 cells assessed as reduction in cell viability after 5 days by MTT assay; assay type: functional, cell-based; details: MCF7, 120 h; summary of the method: as §3
U2OS [11] = assay: Induction of apoptosis in human U2OS cells assessed as caspase-3/7 cleavage at 10 ug/ml after 18 hrs by caspase-3/7 green reagent based flow cytometry (reference value: 8.04%)
Bacillus subtilis = assay: Antibacterial activity against Bacillus subtilis DSM 10 by serial dilution method; assay type: functional, organism-based
Aspergillus fumigatus = assay: Antifungal activity against Aspergillus fumigatus DSM 819 by serial dilution method; assay type: functional
Mucor hiemalis = assay: Antifungal activity against Mucor hiemalis DSM 2656 by serial dilution method; assay type: functional, organism-based
U2OS [12] = assay: Cell cycle arrest in human U2OS cells assessed as accumulation at sub-G1 phase at 10 ug/ml after 18 hrs by propidium iodide staining based flow cytometry (reference value: 0.19%); assay type: functional; summary of the method: as §1
Micrococcus luteus = assay: Antibacterial activity against Micrococcus luteus DSM 1790 by serial dilution method; assay type: functional, organism-based
[13] = system: Chromobacterium violaceum; assay: Antibacterial activity against Chromobacterium violaceum DSM 30191 by serial dilution method; assay type: functional, organism-based
U2OS [14] = assay: Induction of morphological changes in human U2OS cells at 0.25 to 5 ug/ml after 24 hrs by DAPI staining based immunofluorescence microscopic method
U2OS [15] = assay: Induction of apoptosis in human U2OS cells assessed as tubulin fragmentation up to 10 ug/ml after 18 hrs by flow cytometry; assay type: functional, cell-based; summary of the method: as §1
A549 = assay: Cytotoxicity against human A549 cells assessed as reduction in cell viability after 5 days by MTT assay; assay type: functional, cell-based; details: A549, 120 h; summary of the method: as §3
Wickerhamomyces anomalus = assay: Antifungal activity against Pichia anomala DSM 6766 by serial dilution method; assay type: functional, organism-based
L929 [16] = assay: Induction of nuclear fragmentation in mouse L929 cells at cytotoxic IC50 by DAPI staining based microscopic method; assay type: functional, cell-based
U2OS [17] = assay: Cell cycle arrest in human U2OS cells assessed as accumulation at G1 phase at 5 ug/ml after 18 hrs by propidium iodide staining based flow cytometry (reference value: 50.1%); assay type: functional; summary of the method: as §1
Mucor plumbeus = assay: Antifungal activity against Mucor plumbeus MUCL 49355 by serial dilution method; assay type: functional
U2OS [18] = assay: Cell cycle arrest in human U2OS cells assessed as accumulation at sub-G1 phase at 5 ug/ml after 18 hrs by propidium iodide staining based flow cytometry (reference value: 0.19%); assay type: functional; summary of the method: as §1
PC-3 = assay: Cytotoxicity against human PC3 cells assessed as reduction in cell viability after 5 days by MTT assay; assay type: functional, cell-based; details: PC-3, 120 h; summary of the method: as §3
U2OS [19] = assay: Cell cycle arrest in human U2OS cells assessed as accumulation at G1 phase at 10 ug/ml after 18 hrs by propidium iodide staining based flow cytometry (reference value: 50.1%); assay type: functional; summary of the method: as §1
U2OS [20] = assay: Induction of apoptosis in human U2OS cells assessed as lamin fragmentation up to 10 ug/ml after 18 hrs by flow cytometry; assay type: functional, cell-based; summary of the method: as §1

With `CC(=O)CC1=C(C)C=C2C[C@@H](C)C(=O)[C@@H](C)[C@@H]2[C@H]1/C=C(C)/C=C(C)/C=C/C(=O)O` the zone of inhibition at 100 µg/disc (Sclerotinia sclerotiorum) was 29 mm, the Activity (Caenorhabditis elegans) was “inactive” and the Activity (U2OS [1]) was 19.1%. For the same molecule, the Activity [2] was “inactive”, the Activity (Pseudomonas aeruginosa) was “inactive” and the Activity (U2OS [3]) was “Active”. For the same molecule, the Activity (Escherichia coli) was “inactive”, the Activity (U2OS [4]) was 10.8% and the Activity (U2OS [5]) was “Active”. The Activity (Setaria italica) was “inactive”, the Activity (U2OS [6]) was 17.4% and the Activity (U2OS [7]) was “Active”. The Activity [8] was “inactive”, the pIC50 (L929 [9]) was 5.04 and the Activity (Candida albicans) was “inactive”. The Ratio (U2OS [10]) was 10 - 20, the pIC50 (MCF7) was 5.14 and the Activity (U2OS [11]) was 5.72%. The Activity (Bacillus subtilis) was “inactive”, the MIC (Aspergillus fumigatus) was 8.3 µg/mL (≈ 20.9 µM) and the Activity (Mucor hiemalis) was “inactive”. The Activity (U2OS [12]) was 21.9%, the Activity (Micrococcus luteus) was “inactive” and the Activity [13] was “inactive”. The Activity (U2OS [14]) was “Active”, the Activity (U2OS [15]) was “Active” and the pIC50 (A549) was 4.64. The Activity (Wickerhamomyces anomalus) was “inactive”, the Activity (L929 [16]) was “Active” and the Activity (U2OS [17]) was 56.3%. It also gave an MIC (Mucor plumbeus) of 37.5 µg/mL (≈ 94.6 µM), an Activity (U2OS [18]) of 1.14% and a pIC50 (PC-3) of 4.74. For the same molecule, the Activity (U2OS [19]) was 50.7% and the Activity (U2OS [20]) was “Active”.
